# Measurements: ChEMBL document CHEMBL1155534, “Tetracyclic sulfones as potent gamma-secretase inhibitors: synthesis and structure-activity relationship studies” (Bioorg Med Chem Lett, 2010)
# What was measured:
# [1] = Inhibition of gamma secretase
# [2] = Inhibition of gamma-secretase-mediated cleavage of human APP expressed in HEK293 cells assessed as reduction in amyloid beta40 production; format: cell-based
# Method in brief: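 HEK293 cells expressing human APP carrying Swedish and London mutations, in fresh medium with inhibitor for 4 h. Aβ40 in conditioned medium measured by ECL; IC50 derived.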
# [3] = Inhibition of gamma-secretase-mediated cleavage of human APP expressed in HEK293 cells assessed as reduction in amyloid beta42 production; format: cell-based
# [4] = Clearance in human hepatocyte pre million cells; format: ADME, cell-based, Liver; conditions: hepatocytes
# hERG (KCNH2) = hERG (KCNH2) (Homo sapiens, UniProt Q12809); experiment: Inhibition of human ERG assessed as rubidium efflux at 5 ug/ml
# Mus musculus [5] = experiment: Reduction in amyloid beta 40 level in non-transgenic mouse brain at 10 mg/kg, po; format: ADME, organism-based; set-up: dose 10 mg/kg, route oral; scale not given: the % may be the effect or the level left; conditions: in vivo
# Method in brief: (§1)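 Non-transgenic mice given 10 mg/kg orally; Aβ40 reduction expressed as percent relative to vehicle controls, mean values (n = 5).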
# Mus musculus [6] = experiment: Reduction in amyloid beta 40 level in non-transgenic mouse plasma at 10 mg/kg, po; format: ADME, organism-based; set-up: dose 10 mg/kg, route oral; scale not given: the % may be the effect or the level left; conditions: in vivo; method in brief: as §1
# [7] = Plasma protein binding in human; format: ADME, cell-free; conditions: read-out: PPB (converted)
# Chain of hERG (KCNH2) (Q12809 whole entry): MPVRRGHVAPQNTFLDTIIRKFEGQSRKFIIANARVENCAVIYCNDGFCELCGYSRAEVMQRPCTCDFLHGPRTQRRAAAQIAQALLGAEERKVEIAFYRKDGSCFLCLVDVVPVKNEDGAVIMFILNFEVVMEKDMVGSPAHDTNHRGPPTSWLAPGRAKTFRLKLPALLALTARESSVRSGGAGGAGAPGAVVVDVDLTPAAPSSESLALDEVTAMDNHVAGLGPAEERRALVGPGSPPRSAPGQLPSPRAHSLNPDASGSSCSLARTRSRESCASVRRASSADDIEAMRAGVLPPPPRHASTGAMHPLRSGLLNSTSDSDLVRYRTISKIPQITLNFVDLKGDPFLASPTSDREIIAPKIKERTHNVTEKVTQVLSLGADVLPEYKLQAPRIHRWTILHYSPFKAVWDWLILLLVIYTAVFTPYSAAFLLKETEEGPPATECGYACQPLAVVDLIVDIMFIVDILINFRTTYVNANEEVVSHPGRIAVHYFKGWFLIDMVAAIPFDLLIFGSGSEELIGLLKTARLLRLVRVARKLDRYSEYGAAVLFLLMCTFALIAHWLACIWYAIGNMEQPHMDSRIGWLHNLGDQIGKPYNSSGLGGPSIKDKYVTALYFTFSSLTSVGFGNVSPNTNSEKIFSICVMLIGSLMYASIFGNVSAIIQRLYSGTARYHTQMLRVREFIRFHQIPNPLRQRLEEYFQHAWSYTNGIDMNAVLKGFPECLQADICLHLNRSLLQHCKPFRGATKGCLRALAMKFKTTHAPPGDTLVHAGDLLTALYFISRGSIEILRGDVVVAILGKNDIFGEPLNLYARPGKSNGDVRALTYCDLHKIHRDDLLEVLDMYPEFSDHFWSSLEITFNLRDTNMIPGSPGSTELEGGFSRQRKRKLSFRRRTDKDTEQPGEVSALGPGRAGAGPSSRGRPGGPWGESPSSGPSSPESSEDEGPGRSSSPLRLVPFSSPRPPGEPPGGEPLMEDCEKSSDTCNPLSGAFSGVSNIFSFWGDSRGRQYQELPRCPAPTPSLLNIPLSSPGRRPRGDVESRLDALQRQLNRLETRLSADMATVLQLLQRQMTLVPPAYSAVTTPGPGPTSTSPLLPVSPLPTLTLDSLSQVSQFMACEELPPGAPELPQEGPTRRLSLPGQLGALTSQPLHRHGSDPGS
IC50 [1] [nM],IC50 [2] [nM],IC50 [3] [nM],hepatocyte CLint [4] [µL/min/1e6 cells],Activity (Mus musculus [5]) [%],Activity (Mus musculus [6]) [%],fraction unbound [7],SMILES,inhibition at 5 ug/ml (hERG (KCNH2)) [%]
30,–,–,–,–,–,–,O=S1(=O)CC[C@@H]2[C@@H](CC[C@@]3(S(=O)(=O)c4ccc(C(F)(F)F)cc4)c4c(F)ccc(F)c4OC[C@@H]23)N1,–
5.5,3,1,–,–,–,–,CCCC1C[C@@H]2[C@@H](CC[C@@]3(S(=O)(=O)c4ccc(C(F)(F)F)cc4)c4c(F)ccc(F)c4OC[C@@H]23)NS1(=O)=O (stereo not given in full),–
7.7,7,2,–,–,–,–,C=CCC1C[C@@H]2[C@@H](CC[C@@]3(S(=O)(=O)c4ccc(C(F)(F)F)cc4)c4c(F)ccc(F)c4OC[C@@H]23)NS1(=O)=O (stereo not given in full),–
9,7.8,8,–,–,–,–,COCC1C[C@@H]2[C@@H](CC[C@@]3(S(=O)(=O)c4ccc(C(F)(F)F)cc4)c4c(F)ccc(F)c4OC[C@@H]23)NS1(=O)=O (stereo not given in full),–
14.6,–,–,–,–,–,–,C/C=C/CC1C[C@@H]2[C@@H](CC[C@@]3(S(=O)(=O)c4ccc(C(F)(F)F)cc4)c4c(F)ccc(F)c4OC[C@@H]23)NS1(=O)=O (stereo not given in full),–
60.9,–,–,–,–,–,–,O=S1(=O)N[C@@H]2CC[C@@]3(S(=O)(=O)c4ccc(C(F)(F)F)cc4)c4c(F)ccc(F)c4OC[C@H]3[C@@H]2CC1C/C=C/c1ccccc1 (stereo not given in full),–
48.3,930,1200,–,–,–,–,O=C(O)CC1C[C@@H]2[C@@H](CC[C@@]3(S(=O)(=O)c4ccc(C(F)(F)F)cc4)c4c(F)ccc(F)c4OC[C@@H]23)NS1(=O)=O (stereo not given in full),–
–,–,4,–,–,–,–,NC(=O)CC1C[C@@H]2[C@@H](CC[C@@]3(S(=O)(=O)c4ccc(C(F)(F)F)cc4)c4c(F)ccc(F)c4OC[C@@H]23)NS1(=O)=O (stereo not given in full),–
9.5,3.8,4.9,–,–,–,–,O=S1(=O)N[C@@H]2CC[C@@]3(S(=O)(=O)c4ccc(C(F)(F)F)cc4)c4c(F)ccc(F)c4OC[C@H]3[C@@H]2CC1CCCO (stereo not given in full),–
17,40.6,64,–,–,–,–,O=C(O)CCC1C[C@@H]2[C@@H](CC[C@@]3(S(=O)(=O)c4ccc(C(F)(F)F)cc4)c4c(F)ccc(F)c4OC[C@@H]23)NS1(=O)=O (stereo not given in full),–
45.5,–,–,–,–,–,–,O=S1(=O)N[C@@H]2CC[C@@]3(S(=O)(=O)c4ccc(C(F)(F)F)cc4)c4c(F)ccc(F)c4OC[C@H]3[C@@H]2CC1CCN1CCCC1 (stereo not given in full),–
48.4,–,–,–,–,–,–,O=S1(=O)N[C@@H]2CC[C@@]3(S(=O)(=O)c4ccc(C(F)(F)F)cc4)c4c(F)ccc(F)c4OC[C@H]3[C@@H]2CC1CCN1CCOCC1 (stereo not given in full),–
1.6,1,0.5,0.4,57,72,0.027,C[C@@H]1C[C@@H]2[C@@H](CC[C@@]3(S(=O)(=O)c4ccc(C(F)(F)F)cc4)c4c(F)ccc(F)c4OC[C@@H]23)NS1(=O)=O,4
1.9,5,2,0.3,42,84,0.019,CC[C@@H]1C[C@@H]2[C@@H](CC[C@@]3(S(=O)(=O)c4ccc(C(F)(F)F)cc4)c4c(F)ccc(F)c4OC[C@@H]23)NS1(=O)=O,10
